Assay results: ChEMBL document CHEMBL4017544 (J Med Chem, 2017)

Assay: Drug level in Wistar rat plasma treated with 1-Hydroxyl-2-cyano-3-(4-(methyl-L-glutaminate-N5-yl)-benzyloxy)-12-oxo-oleana-2(3),9(11)-dien-28-oic Acid Methyl Ester assessed as esterase-mediated metabolite formation at 100 uM after 8 hrs by HPLC analysis
Assay type: ADME
How it was run: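 Plasma, and kidney and liver homogenates in PBS, from three Wistar rats; substrate added at 100 μM at 37 °C; metabolite measured by HPLC every 60 min for 8 h; mean ± SD of three experiments.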

COC(=O)[C@]12CCC(C)(C)C[C@H]1[C@H]1C(=O)C=C3[C@@]4(C)[C@@H](O)C(C#N)=C(OCc5ccc(NC(=O)CC[C@H](N)C(=O)O)cc5)C(C)(C)[C@@H]4CC[C@@]3(C)[C@]1(C)CC2
Drug metabolism: Metabolite_Detected
